Assays:
Parameters in all cases: scale not given: the % may be the effect or the level left
Rattus norvegicus [1] = species: Rattus norvegicus; experiment: Reduction in triglyceride level in CFE rat […] in serum at 0.05% of diet treated through diet for 6 days relative to control; type: functional
Procedure, shortened: (§1)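 Compound dissolved in methanol-chloroform (1:3 v/v), mixed into ground rat chow at 0.1, 0.05 or 0.025% (w/w), and solvent evaporated; controls received solvent-treated chow. Rats fed ad libitum with water for 6 days, then killed fed and bled. Serum sterols and triglycerides measured by autoanalyzer. Values given as percent of control, mean ± SE; significance by Student's t test.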

Rattus norvegicus [2] = species: Rattus norvegicus; experiment: Reduction in sterol level in CFE rat […] in serum at 0.05% of diet treated through diet for 6 days relative to control; type: functional; procedure, shortened: as §1
Rattus norvegicus [3] = species: Rattus norvegicus; experiment: Reduction in triglyceride level in CFE rat […] at 0.025% of diet treated through diet for 6 days relative to control; type: functional, Serum; procedure, shortened: as §1
Rattus norvegicus [4] = species: Rattus norvegicus; experiment: Reduction in triglyceride level in CFE rat […] in serum at 0.1% of diet treated through diet for 6 days relative to control; type: functional; procedure, shortened: as §1
Rattus norvegicus [5] = species: Rattus norvegicus; experiment: Reduction in sterol level in CFE rat […] at 0.025% of diet treated through diet for 6 days relative to control; type: functional, Serum; procedure, shortened: as §1
Rattus norvegicus [6] = species: Rattus norvegicus; experiment: Reduction in sterol level in CFE rat […] in serum at 0.1% of diet treated through diet for 6 days relative to control; type: functional; procedure, shortened: as §1
Rattus norvegicus [7] = species: Rattus norvegicus; experiment: Reduction in sterol level in CFE rat […] in serum at 0.005% of diet treated through diet for 6 days relative to control; type: functional
Rattus norvegicus [8] = species: Rattus norvegicus; experiment: Reduction in triglyceride level in CFE rat […] in serum at 0.005% of diet treated through diet for 6 days relative to control; type: functional
Rattus norvegicus [9] = species: Rattus norvegicus; experiment: Reduction in triglyceride level in CFE rat […] in serum at 0.3% of diet treated through diet for 6 days relative to control; type: functional
Rattus norvegicus [10] = species: Rattus norvegicus; experiment: Reduction in sterol level in CFE rat […] in serum at 0.3% of diet treated through diet for 6 days relative to control; type: functional

Structure (SMILES)	Activity (Rattus norvegicus [1]) [%]	Activity (Rattus norvegicus [2]) [%]	Activity (Rattus norvegicus [3]) [%]	Activity (Rattus norvegicus [4]) [%]	Activity (Rattus norvegicus [5]) [%]	Activity (Rattus norvegicus [6]) [%]	Activity (Rattus norvegicus [7]) [%]	Activity (Rattus norvegicus [8]) [%]	Activity (Rattus norvegicus [9]) [%]	Activity (Rattus norvegicus [10]) [%]
CCCCCCCCCCCCCCCCOc1ccc(C(=O)O)cc1	62	83	58	46	89	74				
CC(C)=CCC/C(C)=C/CC/C(C)=C/COc1ccc(C(=O)O)cc1	111	102	131	133	108	87				
CCCCCCCCCCCC1OC1CCCOc1ccc(C(=O)O)cc1 (stereo not given)	52	85	74	55	90	85				
O=C(O)c1ccc(OC(=O)C2C3CC4CC(C3)CC2C4)cc1 (stereo not given)	101	99	90	113	93	92				
O=C(O)c1ccc(OCCCCCCCCCCCCCCCOc2ccc(C(=O)O)cc2)cc1	77	103	64	51	97	94				
CCCCCCCCCCCC(=O)CCOc1ccc(C(=O)O)cc1	75	89	84	74	89	92				
FC(F)(F)c1ccc(-c2ccc(OCCN3CCCC3)cc2)cc1 [BOXIDINE]							60	55		
CCOC(=O)C(C)(C)Oc1ccc(Cl)cc1 [CLOFIBRATE]									42	81
